According to ChEMBL document CHEMBL3351780, “Novel hybrids of metronidazole and quinolones: synthesis, bioactive evaluation, cytotoxicity, preliminary antimicrobial mechanism and effect of metal ions on their transportation by human serum albumin” (Eur J Med Chem, 2014):
Converted amounts (≈) assume the structure as drawn. The source made the active and inactive calls. The calls are words filed in the database; no cut-off is given here.

Columns and labels:
[1] = test system: Streptococcus pneumoniae; test: Antibacterial activity against Streptococcus pneumoniae by two-fold serial dilution method; format: functional
How it was run: (§1)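 Standard two-fold serial dilution in 96-well microtest plates following NCCLS. Top dilutions printed as 32, 16, 8, 4, 2, 1, 0.5 ug/mL. Wells inoculated and held at 37 °C for 24 h. Growth judged visually and by spectrophotometer, in triplicate. MIC is the lowest concentration giving complete growth inhibition.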

[2] = test system: Micrococcus luteus; test: Antibacterial activity against Micrococcus luteus by two-fold serial dilution method; format: functional; how it was run: as §1
[3] = test system: Staphylococcus aureus; test: Antibacterial activity against methicillin-resistant Staphylococcus aureus N315 by two-fold serial dilution method; format: functional
How it was run: (§2)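 MIC read as the lowest concentration giving complete growth inhibition. Two-fold serial dilutions were made in 96-well plates following NCCLS, giving a series down to 0.5 µg/mL (…32, 16, 8, 4, 2, 1, 0.5). Plates were inoculated and incubated at 37 °C for 24 h. A DMSO-with-inoculum control without drug was included. Growth was monitored visually and spectrophotometrically, in triplicate.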

[4] = test system: Staphylococcus aureus; test: Antibacterial activity against Staphylococcus aureus ATCC 25923 by two-fold serial dilution method; format: functional; how it was run: as §1
[5] = test system: Bacillus spizizenii; test: Antibacterial activity against Bacillus subtilis ATCC 6633 by two-fold serial dilution method; format: functional; how it was run: as §1
[6] = test system: Pseudomonas aeruginosa; test: Antibacterial activity against Pseudomonas aeruginosa by two-fold serial dilution method; format: functional; how it was run: as §1
[7] = test system: Escherichia coli; test: Antibacterial activity against Escherichia coli DH52 by two-fold serial dilution method; format: functional; how it was run: as §1
[8] = test system: Shigella dysenteriae; test: Antibacterial activity against Shigella dysenteriae by two-fold serial dilution method; format: functional; how it was run: as §2
[9] = Antibacterial activity against Eberthella typhosa by two-fold serial dilution method; format: functional; how it was run: as §2
[10] = test system: Cyberlindnera jadinii; test: Antifungal activity against Candida utilis after 24 hrs by microbroth dilution method; format: functional; details: Williopsis jadinii
How it was run: (§3)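 Spore suspension prepared in sterile distilled water from one-day-old cultures on Sabouraud agar, final 1-5 x 10^3 spores/mL. Compounds were serially diluted in RPMI 1640 to give eleven dilutions. Incubation at 35 °C for 24 h. Growth read visually and spectrophotometrically, in triplicate. MIC is the lowest concentration with complete inhibition.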

[11] = test system: Saccharomyces cerevisiae; test: Antifungal activity against Saccharomyces cerevisiae after 24 hrs by microbroth dilution method; format: functional; how it was run: as §3
[12] = test system: Candida albicans; test: Antifungal activity against Candida albicans ATCC 76615 after 24 hrs by microbroth dilution method; format: functional; details: ATCC 76615, 24 h; how it was run: as §3
[13] = test system: Pichia norvegensis; test: Antifungal activity against Candida mycoderma after 24 hrs by microbroth dilution method; format: functional
[14] = Dissociation constant, pKa of the compound by UV-spectroscopy; format: physicochemical
How it was run: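 DMSO stock at 4.0 × 10^-3 mol/L added to 2 mL of buffer, then shaken 10 min at room temperature. Buffers were acetate (pH 4.0–5.0), MES (5.5–6.5), HEPES (7.0–8.0) and CHES (8.5–9.4), each from 500 mM stocks. Scans ran 210–400 nm and were normalized. Absolute differences from the acid spectrum were summed at 244 and 308 nm, plotted against pH and fitted to obtain pKa.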

[15] = Octanol-water partition co-efficient, log P of the compound by shake flask method; format: physicochemical
[16] = Aqueous solubility of the compound by UV-spectrophotometry; format: physicochemical
[17] = test system: Calf thymus DNA; test: Binding affinity to calf thymus DNA by UV-vis spectroscopy; format: nucleic-acid assay; details: Bos taurus
How it was run: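 Calf thymus DNA held at a fixed concentration and titrated with increasing amounts of the compound. UV-vis absorption spectra were recorded at room temperature in 1.0 cm quartz cells, following the DNA band at 260 nm.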

[18] = test system: Aspergillus flavus; test: Antifungal activity against Aspergillus flavus ATCC 96918 after 24 hrs by microbroth dilution method
[19] = Cytotoxicity against human A549 cells assessed as cell viability at 256 ug/ml after 24 hrs by CCK-8 assay; format: cell-based; details: read-out: Activity
How it was run: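 A549 cells were plated and allowed to attach for 24 h, then medium with the compound was added. The compound came from DMSO stocks diluted in medium to 8, 16, 32, 64, 128 and 256 µg/mL. Cells were kept at 37 °C in 5% CO2. Viability was read by CCK-8 absorbance at 450 nm against a drug-free control, three replicates.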

| Structure (SMILES) | MIC [1] | MIC [2] | MIC [3] | MIC [4] | MIC [5] | MIC [6] | MIC [7] | MIC [8] | MIC [9] | MIC [10] | MIC [11] | MIC [12] | MIC [13] | pKa [14] | logP [15] | solubility [16] | Activity [17] | MIC [18] | viability at 24 h, 256 ug/ml [19] |
| --- | --- | --- | --- | --- | --- | --- | --- | --- | --- | --- | --- | --- | --- | --- | --- | --- | --- | --- | --- |
| COc1ccc2c(c1)c(=O)c(C(=O)O)cn2CC(O)Cn1c([N+](=O)[O-])cnc1C (centres undefined) | 64 µg/mL (≈ 159 µM) | 512 µg/mL (≈ 1270 µM) | 8 µg/mL (≈ 19.9 µM) | 32 µg/mL (≈ 79.5 µM) | 32 µg/mL (≈ 79.5 µM) | 512 µg/mL (≈ 1270 µM) | 64 µg/mL (≈ 159 µM) | 32 µg/mL (≈ 79.5 µM) | 8 µg/mL (≈ 19.9 µM) | 128 µg/mL (≈ 318 µM) | 256 µg/mL (≈ 636 µM) | 128 µg/mL (≈ 318 µM) | 512 µg/mL (≈ 1270 µM) | 5.72 | -0.24 | 400 µg/mL (≈ 994 µM) |  |  |  |
| O=C(O)c1cn(CC(O)Cn2cnc([N+](=O)[O-])c2)c2c(F)cc(F)cc2c1=O (centres undefined) | 16 µg/mL (≈ 40.6 µM) | 8 µg/mL (≈ 20.3 µM) | 16 µg/mL (≈ 40.6 µM) | 16 µg/mL (≈ 40.6 µM) | 8 µg/mL (≈ 20.3 µM) | 32 µg/mL (≈ 81.2 µM) | 32 µg/mL (≈ 81.2 µM) | 32 µg/mL (≈ 81.2 µM) | 32 µg/mL (≈ 81.2 µM) | 256 µg/mL (≈ 649 µM) | 256 µg/mL (≈ 649 µM) | 16 µg/mL (≈ 40.6 µM) | 64 µg/mL (≈ 162 µM) |  |  |  |  |  |  |
| CCn1cc(C(=O)O)c(=O)c2cc(F)c(N3CCNCC3)cc21 [NORFLOXACIN] | 1 µg/mL (≈ 3.13 µM) |  |  |  | 1 µg/mL (≈ 3.13 µM) |  |  |  | 4 µg/mL (≈ 12.5 µM) |  |  |  |  |  |  |  | Active |  |  |
| CCOC(=O)c1cn(CC2CO2)c2cc(C(F)(F)F)ccc2c1=O (racemic) |  |  |  |  | 31 µg/mL (≈ 90.8 µM) |  |  |  | 2 µg/mL (≈ 5.86 µM) | 512 µg/mL (≈ 1500 µM) |  |  | 32 µg/mL (≈ 93.8 µM) |  |  |  |  | 512 µg/mL (≈ 1500 µM) |  |
| Cc1ncc([N+](=O)[O-])n1CC(O)Cn1cc(C(=O)O)c(=O)c2cc(F)c(Cl)cc21 (centres undefined) | 8 µg/mL (≈ 18.8 µM) | 64 µg/mL (≈ 151 µM) | 4 µg/mL (≈ 9.42 µM) | 32 µg/mL (≈ 75.3 µM) | 8 µg/mL (≈ 18.8 µM) | 16 µg/mL (≈ 37.7 µM) | 2 µg/mL (≈ 4.71 µM) | 16 µg/mL (≈ 37.7 µM) | 128 µg/mL (≈ 301 µM) | 512 µg/mL (≈ 1210 µM) | 128 µg/mL (≈ 301 µM) | 64 µg/mL (≈ 151 µM) | 256 µg/mL (≈ 603 µM) | 5.14 | 0.18 | 430 µg/mL (≈ 1010 µM) |  |  |  |
| CCOC(=O)c1cn(CC2CO2)c2c(F)cccc2c1=O (racemic) |  |  |  |  | 32 µg/mL (≈ 110 µM) |  |  |  | 2 µg/mL (≈ 6.87 µM) | 512 µg/mL (≈ 1760 µM) |  |  | 64 µg/mL (≈ 220 µM) |  |  |  |  | 512 µg/mL (≈ 1760 µM) |  |
| Cc1ccc2c(c1)c(=O)c(C(=O)O)cn2CC(O)Cn1c([N+](=O)[O-])cnc1C (centres undefined) | 4 µg/mL (≈ 10.4 µM) | 1 µg/mL (≈ 2.59 µM) | 4 µg/mL (≈ 10.4 µM) | 8 µg/mL (≈ 20.7 µM) | 8 µg/mL (≈ 20.7 µM) | 2 µg/mL (≈ 5.18 µM) | 1 µg/mL (≈ 2.59 µM) | 8 µg/mL (≈ 20.7 µM) | 8 µg/mL (≈ 20.7 µM) | 512 µg/mL (≈ 1330 µM) | 2 µg/mL (≈ 5.18 µM) | 16 µg/mL (≈ 41.4 µM) | 256 µg/mL (≈ 663 µM) | 6.43 | -0.03 | 390 µg/mL (≈ 1010 µM) |  |  | > 83% |
| COc1ccc2c(c1)c(=O)c(C(=O)O)cn2CC(O)Cn1cnc([N+](=O)[O-])c1 (centres undefined) | 64 µg/mL (≈ 165 µM) | 256 µg/mL (≈ 659 µM) | 16 µg/mL (≈ 41.2 µM) | 64 µg/mL (≈ 165 µM) | 16 µg/mL (≈ 41.2 µM) | 128 µg/mL (≈ 330 µM) | 64 µg/mL (≈ 165 µM) | 16 µg/mL (≈ 41.2 µM) | 32 µg/mL (≈ 82.4 µM) | 128 µg/mL (≈ 330 µM) | 512 µg/mL (≈ 1320 µM) | 128 µg/mL (≈ 330 µM) | 128 µg/mL (≈ 330 µM) |  |  |  |  |  |  |
